Experiments:
NCI-H460 = experiment: Cytotoxicity against human H460 cells assessed as growth inhibition measured after 72 hrs by SRB assay; assay type: functional
Procedure, shortened: (§1)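 Cancer lines were kept in DMEM with 10% FBS and glutamine at 37 °C, 5% CO2, and seeded at 2500–4000 cells per well in duplicate. Compound (from 40 mM DMSO stocks) was added 24 h after plating and left for 72 h. Cells were TCA-fixed, stained with SRB and read at 540 nm. GI50 came from an eight-point dose-response, using the change from day-0 optical density, with three to four independent replicates.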

U-87 MG = experiment: Cytotoxicity against human U87 cells assessed as growth inhibition measured after 72 hrs by SRB assay; assay type: functional, U-87MG ATCC; procedure, shortened: as §1
A-431 = experiment: Cytotoxicity against human A431 cells assessed as growth inhibition measured after 72 hrs by SRB assay; assay type: functional; procedure, shortened: as §1
[1] = Cytotoxicity against human MCF10A cells assessed as growth inhibition measured after 72 hrs by SRB assay; assay type: cell-based, MCF-10A
HT-29 = experiment: Cytotoxicity against human HT29 cells assessed as growth inhibition measured after 72 hrs by SRB assay; assay type: functional; procedure, shortened: as §1
DU-145 = experiment: Cytotoxicity against human DU-145 cells assessed as growth inhibition measured after 72 hrs by SRB assay; assay type: functional; procedure, shortened: as §1
BE(2)-C = experiment: Cytotoxicity against human BE2C cells assessed as growth inhibition measured after 72 hrs by SRB assay; assay type: functional; procedure, shortened: as §1
MCF7 = experiment: Cytotoxicity against human MCF-7 cells assessed as growth inhibition measured after 72 hrs by SRB assay; assay type: functional; procedure, shortened: as §1
MIA PaCa-2 = experiment: Cytotoxicity against human MIA cells assessed as growth inhibition measured after 72 hrs by SRB assay; assay type: functional; procedure, shortened: as §1
[2] = Cytotoxicity against human SJG2 cells assessed as growth inhibition measured after 72 hrs by SRB assay; assay type: functional; conditions: SJ-G2; procedure, shortened: as §1
A2780 = experiment: Cytotoxicity against human A2780 cells assessed as growth inhibition measured after 72 hrs by SRB assay; assay type: functional; procedure, shortened: as §1

Compound	GI50 (NCI-H460) [nM]	GI50 (U-87 MG) [nM]	GI50 (A-431) [nM]	GI50 at 72 h [1] [nM]	GI50 (HT-29) [nM]	GI50 (DU-145) [nM]	GI50 (BE(2)-C) [nM]	GI50 (MCF7) [nM]	GI50 (MIA PaCa-2) [nM]	GI50 [2] [nM]	GI50 (A2780) [nM]
CC1CCCN(CC(O)COc2ccc(/C=C(\C#N)c3ccc(Cl)c(Cl)c3)cc2)C1 (racemic)	2900	2800	2500	2500	2400	4000	2600	2300	3300	2800	2800
N#C/C(=C\c1ccc(OCC(O)CN2CCC(c3ccccc3)CC2)cc1)c1ccc(Cl)c(Cl)c1 (racemic)	2700	2900	2600	2500	1900	2700	2600	2500	2400	2500	2700
Cc1ccc(N2CCN(CC(O)COc3ccc(/C=C(\C#N)c4ccc(Cl)c(Cl)c4)cc3)CC2)cc1 (racemic)	2500	6000	3100	3500	2600	2700	2700	2300	3000	2900	3000
CC1CCN(CC(O)COc2ccc(/C=C(\C#N)c3ccc(Cl)c(Cl)c3)cc2)CC1 (racemic)	2900	2900	2600	2700	1700	4600	2600	2300	3400	3000	2700
N#C/C(=C\c1ccc(OCC(O)CNC2CCCCC2)cc1)c1ccc(Cl)c(Cl)c1 (racemic)	2200	2800	2200	2800	2000	2400	2800	2700	2700	2700	2900
CN1CCN(CC(O)COc2ccc(/C=C(\C#N)c3ccc(Cl)c(Cl)c3)cc2)CC1 (racemic)	2600	2700	1800	2400	1200	2400	2400	2300	2600	2200	2500
N#C/C(=C\c1ccc(OCC(O)CN2CCN(c3ccccc3)CC2)cc1)c1ccc(Cl)c(Cl)c1 (racemic)	4000	5400	6300	4800	3300	3500	16000	4100	5700	9000	6300
N#C/C(=C\c1ccc(OCC(O)CN2CCN(c3ccc(C(F)(F)F)cc3)CC2)cc1)c1ccc(Cl)c(Cl)c1 (racemic)	> 50000	> 50000	> 50000	> 50000	–	> 50000	> 50000	> 50000	> 50000	> 50000	> 50000
N#C/C(=C\c1ccc(OCC(O)CN2CCCC2)cc1)c1ccc(Cl)c(Cl)c1 (racemic)	3000	5600	2600	2900	1500	4200	2800	2800	5600	3700	2700
N#C/C(=C\c1ccc(OCC(O)CN2CCOCC2)cc1)c1ccc(Cl)c(Cl)c1 (racemic)	8700	17000	3000	5600	3100	13000	3000	5300	13000	9300	8900
CC(=O)c1ccc(N2CCN(CC(O)COc3ccc(/C=C(\C#N)c4ccc(Cl)c(Cl)c4)cc3)CC2)cc1 (racemic)	> 50000	> 50000	30000	7500	7700	12000	> 50000	11000	> 50000	> 50000	40000
N#C/C(=C\c1ccc(OCC(O)CNc2ccc(Br)cc2)cc1)c1ccc(Cl)c(Cl)c1 (racemic)	6800	16000	11000	13000	6000	13000	11000	5300	11000	11000	10000
N#C/C(=C\c1ccc(OCC(O)CN2CCN(c3ccc([N+](=O)[O-])cc3)CC2)cc1)c1ccc(Cl)c(Cl)c1 (racemic)	> 50000	> 50000	> 50000	> 50000	> 50000	> 50000	> 50000	> 50000	> 50000	> 50000	> 50000
N#C/C(=C\c1ccc(OCC(O)CNC23CC4CC(CC(C4)C2)C3)cc1)c1ccc(Cl)c(Cl)c1 (racemic)	1800	2500	2100	2500	890	2500	2200	2000	1900	2000	1700
Cc1ccc(CN2CCN(CC(O)COc3ccc(/C=C(\C#N)c4ccc(Cl)c(Cl)c4)cc3)CC2)cc1 (racemic)	2700	3600	2400	2400	1400	4500	2000	1700	2600	2400	1500
N#C/C(=C\c1ccc(OCC(O)CNc2ccc(Cl)cc2)cc1)c1ccc(Cl)c(Cl)c1 (racemic)	11000	16000	15000	17000	7000	15000	14000	11000	14000	15000	10000
N#C/C(=C\c1ccc(OCC(O)CNC2C3CC4CC(C3)CC2C4)cc1)c1ccc(Cl)c(Cl)c1 (racemic)	2700	2700	2800	2700	1400	2600	2600	2100	2400	2600	2500
N#C/C(=C\c1ccc(OCC(O)CN2CCN(c3ccc(Cl)cc3)CC2)cc1)c1ccc(Cl)c(Cl)c1 (racemic)	28000	> 50000	27000	18000	9000	32000	> 50000	15000	17000	24000	15000
N#C/C(=C\c1ccc(OCC(O)CN2CCCCCC2)cc1)c1ccc(Cl)c(Cl)c1 (racemic)	3500	3800	2900	3100	1700	4600	2600	2800	5500	5300	3000

From ChEMBL document CHEMBL4732034, “Amino alcohol acrylonitriles as broad spectrum and tumour selective cytotoxic agents” (RSC Med Chem, 2021)
